Assay results as given in ChEMBL document CHEMBL3526072 (Drug Metab Dispos, 2011).

Key:
Rattus norvegicus [1] = assay: Ratio of compound AUC to verapamil AUC in Sprague-Dawley rat treated with 10 mg/kg, po of verapamil; type: ADME, organism-based; set-up: dose 10 mg/kg, route oral; conditions: in vivo
Rattus norvegicus [2] = assay: Ratio of compound AUC to verapamil AUC in streptozotocin-induced diabetes mellitus model of Sprague-Dawley rat treated with 10 mg/kg, po of verapamil; type: ADME, organism-based; set-up: dose 10 mg/kg, route oral; conditions: in vivo
[3] = Tmax in streptozotocin-induced diabetes mellitus model of Sprague-Dawley rat portal vein plasma at 10 mg/kg, po; type: ADME, organism-based; set-up: dose 10 mg/kg, route oral
Liver [4] = assay: Increase of CYP3A1 level in streptozotocin-induced diabetes mellitus model of Sprague-Dawley rat liver by Western blot analysis relative to wild type rat; type: ADME, tissue-based
Method in brief: (§1)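 Rats from the STZ 65 mg/kg i.p. protocol versus citrate-treated age-matched controls, day 35. Hepatic microsomes or duodenal and jejunal homogenates (20 µg protein) run on 10% SDS-PAGE and probed with mouse anti-rat CYP3A1 monoclonal and rabbit anti-rat CYP3A2 polyclonal antibodies; band densitometry expressed relative to controls; mean ± S.D., four rats.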

[5] = AUC (0 to 90 mins) in streptozotocin-induced diabetes mellitus model of Sprague-Dawley rat portal vein plasma at 10 mg/kg, po; type: ADME, organism-based; set-up: time < 1.5 hr, dose 10 mg/kg, route oral
[6] = Cmax in Sprague-Dawley rat portal vein plasma at 10 mg/kg, po; type: ADME, organism-based; set-up: dose 10 mg/kg, route oral
[7] = Tmax in streptozotocin-induced diabetes mellitus model of Sprague-Dawley rat at 10 mg/kg, po; type: ADME, organism-based; set-up: dose 10 mg/kg, route oral; conditions: in vivo
Intestine [8] = assay: Decrease of CYP3A2 level in streptozotocin-induced diabetes mellitus model of Sprague-Dawley rat intestine by Western blot analysis; type: ADME; method in brief: as §1
[9] = AUC (0 to 90 mins) in Sprague-Dawley rat portal vein plasma at 10 mg/kg, po; type: ADME, organism-based; set-up: time < 1.5 hr, dose 10 mg/kg, route oral
[10] = Tmax in Sprague-Dawley rat portal vein plasma at 10 mg/kg, po; type: ADME, organism-based; set-up: dose 10 mg/kg, route oral
[11] = Cmax in streptozotocin-induced diabetes mellitus model of Sprague-Dawley rat portal vein plasma at 10 mg/kg, po; type: ADME, organism-based; set-up: dose 10 mg/kg, route oral
[12] = Tmax in Sprague-Dawley rat at 10 mg/kg, po; type: ADME, organism-based; set-up: dose 10 mg/kg, route oral; conditions: in vivo
Liver [13] = assay: Increase of CYP3A2 level in streptozotocin-induced diabetes mellitus model of Sprague-Dawley rat liver by Western blot analysis relative to wild type rat; type: ADME, tissue-based; method in brief: as §1
Intestine [14] = assay: Decrease of CYP3A1 level in streptozotocin-induced diabetes mellitus model of Sprague-Dawley rat intestine by Western blot analysis; type: ADME; method in brief: as §1

Ratio AUC (Rattus norvegicus [1]) | Ratio AUC (Rattus norvegicus [2]) | Tmax [3] [min] | Activity (Liver [4]) [%] | AUC(0-t) at 1.5 h [5] [ng·h/mL] | Cmax [6] [ng/mL] | Tmax [7] [min] | AUC(0-t) at 1.5 h [9] [ng·h/mL] | Tmax [10] [min] | Cmax [11] [ng/mL] | Tmax [12] [min] | Activity (Liver [13]) [%] | SMILES | Activity (Intestine [8]) | Activity (Intestine [14])
0.69 | 0.43 | – | – | – | – | – | – | – | – | – | – | COc1ccc(CCNCCCC(C#N)(c2ccc(OC)c(OC)c2)C(C)C)cc1OC.Cl (centres undefined) | – | –
– | – | 30 | 50 | 7030 | 1440 | 21.7 | 1460 | 37.5 | 5830 | 34 | 151 | COc1ccc(CCN(C)CCCC(C#N)(c2ccc(OC)c(OC)c2)C(C)C)cc1OC (centres undefined) | Toxic | Toxic
